Measurements published in ChEMBL document CHEMBL4680083, “Identification of Tricyclic Agonists of Sphingosine-1-phosphate Receptor 1 (S1P) Employing Ligand-Based Drug Design” (J Med Chem, 2016).
Activity calls are given as the source filed them. No cut-off for these calls is given here.

How the values were obtained:
[1] = tested on: Rattus norvegicus; experiment: Reduction in circulating lymphocytes count in Lewis rat blood at 1 mg/kg, po measured at 24 hrs by hematology analyzer based analysis; assay type: functional; design: scale not given: the % may be the effect or the level left
How it was run: (§1)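 Lewis rats were given an oral dose as a solution or suspension in PEG300, with controls receiving vehicle only. Blood was taken by retro-orbital bleeding under isoflurane at 4 and 24 h. Lymphocytes were counted on a hematology analyzer. Reduction is relative to the vehicle group, averaged over the animals in each group (n = 3−4).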

[2] = Plasma concentration in Lewis rat at 1 mg/kg, po measured at 24 hrs; assay type: ADME, organism-based; conditions: Lewis, plasma
How it was run: (§2)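 Lewis rats received a single oral 1.0 mg/kg dose as solution or suspension in PEG300. Blood was drawn retro-orbitally under isoflurane at 4 h and 24 h, within the blood lymphocyte reduction study. n = 3−4 per group, group mean reported.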

[3] = molecular target: Sphingosine 1-phosphate receptor 1 (Homo sapiens, UniProt P21453); experiment: Agonist activity at human S1P1 expressed in CHO cell membranes assessed as stimulation of [35S]-GTPgamma-S binding measured after 45 mins by liquid scintillation counting method; design: species or system Cell membrane
How it was run: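 S1P1/CHO cell membranes at 3 μg protein/well with 3-fold compound dilutions. [35S]GTPγS 0.2 nM final, 45 min at room temperature. Filter-plate capture, water washes, scintillation counting. EC50 taken at 50% of each compound's own Ymax.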

[4] = Ratio of plasma concentration in Lewis rat at 1 mg/kg, po measured at 4 hrs to plasma concentration in Lewis rat at 1 mg/kg, po measured at 24 hrs; assay type: ADME, organism-based; conditions: in vivo
[5] = tested on: Rattus norvegicus; experiment: Reduction in circulating lymphocytes count in Lewis rat blood at 1 mg/kg, po measured at 4 hrs by hematology analyzer based analysis; assay type: functional; design: scale not given: the % may be the effect or the level left; how it was run: as §1
[6] = molecular target: Sphingosine 1-phosphate receptor 3 (Homo sapiens, UniProt Q99500); experiment: Agonist activity at human S1P3 expressed in CHO cell membranes assessed as stimulation of [35S]-GTPgamma-S binding measured after 45 mins by liquid scintillation counting method; design: species or system Cell membrane
[7] = Plasma concentration in Lewis rat at 1 mg/kg, po measured at 4 hr; assay type: ADME, organism-based; conditions: Lewis, plasma; how it was run: as §2
[8] = Selectivity index, ratio of EC50 for agonist activity at human S1P3 expressed in CHO cell membranes to EC50 for agonist activity at human S1P1 expressed in CHO cell membranes; assay type: cell-based
[9] = tested on: Rattus norvegicus; experiment: Antiarthritic activity in Lewis rat model of Complete Freund's adjuvant-induced arthritis assessed as reduction in paw swelling at 0.1 mg/kg, po qd administered for 21 days after CFA injection and measured weekly three times upto day 21 by water displacement plethysmometry; assay type: functional; conditions: time 21.0 day
How it was run: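 Male Lewis rats, 200−225 g, n = 8 per group. Immunized at the tail base with 100 μL of 10 mg/mL ground Mycobacterium butyricum in incomplete Freund's adjuvant. Oral dosing once daily in PEG300 vehicle from the day of immunization for 21 days, at 0.03, 0.1 or 1.0 mg/kg. Dexamethasone 0.1 mg/kg PO QD as positive control. Paw volume by water displacement plethysmometry, day 7 to day 21.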

Sphingosine 1-phosphate receptor 3, sequence (Q99500 whole entry): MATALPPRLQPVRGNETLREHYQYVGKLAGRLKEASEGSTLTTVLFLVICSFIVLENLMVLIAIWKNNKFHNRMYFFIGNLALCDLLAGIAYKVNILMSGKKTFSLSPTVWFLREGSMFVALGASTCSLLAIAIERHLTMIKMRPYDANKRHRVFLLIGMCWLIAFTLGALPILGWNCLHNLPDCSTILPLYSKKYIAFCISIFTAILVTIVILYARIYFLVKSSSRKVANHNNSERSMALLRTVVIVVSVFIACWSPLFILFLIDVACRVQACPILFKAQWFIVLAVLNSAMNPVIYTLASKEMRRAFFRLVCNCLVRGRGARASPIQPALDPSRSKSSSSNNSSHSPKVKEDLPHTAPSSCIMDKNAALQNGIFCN
Sphingosine 1-phosphate receptor 1, sequence (P21453 whole entry): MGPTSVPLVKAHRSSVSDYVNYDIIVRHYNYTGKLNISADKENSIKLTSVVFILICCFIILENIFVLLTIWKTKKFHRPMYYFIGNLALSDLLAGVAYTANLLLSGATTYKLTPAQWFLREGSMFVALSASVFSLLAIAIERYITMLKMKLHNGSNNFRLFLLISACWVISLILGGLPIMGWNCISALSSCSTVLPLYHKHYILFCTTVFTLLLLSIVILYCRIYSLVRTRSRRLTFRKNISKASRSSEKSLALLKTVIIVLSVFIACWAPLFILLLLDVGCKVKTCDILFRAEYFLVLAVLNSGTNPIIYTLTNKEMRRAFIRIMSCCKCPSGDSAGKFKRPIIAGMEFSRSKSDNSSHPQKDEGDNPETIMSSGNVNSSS

SMILES | Activity [1] [%] | concentration at 24 h [2] [nM] | EC50 [3] [nM] | Ratio [4] | Activity [5] [%] | EC50 [6] [nM] | concentration at 4 h [7] [nM] | Ratio EC50 [8] | Activity [9]
O=C(O)C1CN(Cc2ccc3c(c2)CCc2c-3noc2-c2nsc(-c3ccccc3)c2C(F)(F)F)C1 | 85 | 26 | 0.33 | 6 | 82 | 1400 | 150 | 4200 | 
O=C(O)C1CN(Cc2ccc3c(c2)OCc2c-3noc2-c2noc(-c3ccccc3)c2C(F)(F)F)C1 | 93 | 46 | 0.27 | 5 | 87 | 1200 | 230 | 4400 | 
O=C(O)C1CN(Cc2ccc3c(c2)CCc2c(-c4onc(-c5ccccc5)c4C(F)(F)F)noc2-3)C1 | 79 | 8 | 1.3 | 4 | 66 | 4400 | 34 | 3400 | 
C[C@@H]1C[C@H]2[C@@H]3CCC4=CC(=O)C=C[C@]4(C)[C@@]3(F)[C@@H](O)C[C@]2(C)[C@@]1(O)C(=O)CO |  |  |  |  |  |  |  |  | Active
O=C(O)C1CN(Cc2ccc3c(c2)CCc2c-3noc2-c2snc(-c3ccccc3)c2C(F)(F)F)C1 | 69 | 32 | 0.58 | 6 | 74 | 4600 | 190 | 7900 | 
CC1(c2onc(-c3onc4c3CCc3cc(CN5CC(C(=O)O)C5)ccc3-4)c2C(F)(F)F)CC1 | 34 | 4 | 1.3 | 48 | 85 | 1300 | 190 | 1000 | 
O=C(O)C1CN(Cc2ccc3c(c2)CCc2c-3noc2-c2onc(-c3ccccn3)c2C(F)(F)F)C1 | 69 | 1 | 1 | 120 | 82 | 1300 | 120 | 1300 | 
O=C(O)C1CN(Cc2ccc3c(n2)CCc2c(-c4noc(-c5ccccc5)c4C(F)(F)F)noc2-3)C1 | 32 | 47 | 17 | 10 | 76 | > 63000 | 460 | > 3700 | 
